Results from paper PMC3690436 (Journal of nuclear medicine : official publication, Society …, 2009).
Values belong to the compound of their own block, whether it stands above or below them.

How the values were obtained:
P-gp [1] = biological target: T1, P-gp (Homo sapiens, UniProt P08183); details: cited from earlier work
P-gp [2] = biological target: T1, P-gp; test: Rhodamine-123 efflux assay in peripheral white blood cells; format: cell-based
Procedure, shortened: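 Fresh whole blood (18 mL) was drawn from each of the 5 volunteers before dosing. Isolated white blood cells were incubated at 37°C with Rh-123 (0.2 μg/mL) and 10 dilutions of test compound in DMSO (final 0.01 nM–1 μM), in duplicate. Rh-123 accumulation (mean fluorescence per cell) was read by FACS. EC50 came from hyperbolic dose-response fits, given as mean±SD over the 5 donors.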

[3] = Tariquidar concentration in venous plasma by LC/MS; format: in vivo, human
[4] = Arterial blood and metabolite analysis of; format: in vivo, human; details: 2 mg/kg i.v.
[5] = Tolerability of tariquidar in healthy volunteers; format: in vivo, human; details: 2 mg/kg BW i.v., 5 healthy male subjects
[6] = biological target: P-gp at the human blood-brain barrier (Homo sapiens, UniProt P08183)
P-gp [7] = details: rats, cited from earlier work
[8] = cited from earlier work
[9] = humans; ref Ulrich Elben, written communication, 2008; cited from earlier work
P-gp [10] = details: in vitro; cited from earlier work
MRP1 = details: cited from earlier work
P-gp [11] = details: non-human primates, infusion of 20 mg/kg/2 hr; cited from earlier work

T1 sequence (P08183 whole entry): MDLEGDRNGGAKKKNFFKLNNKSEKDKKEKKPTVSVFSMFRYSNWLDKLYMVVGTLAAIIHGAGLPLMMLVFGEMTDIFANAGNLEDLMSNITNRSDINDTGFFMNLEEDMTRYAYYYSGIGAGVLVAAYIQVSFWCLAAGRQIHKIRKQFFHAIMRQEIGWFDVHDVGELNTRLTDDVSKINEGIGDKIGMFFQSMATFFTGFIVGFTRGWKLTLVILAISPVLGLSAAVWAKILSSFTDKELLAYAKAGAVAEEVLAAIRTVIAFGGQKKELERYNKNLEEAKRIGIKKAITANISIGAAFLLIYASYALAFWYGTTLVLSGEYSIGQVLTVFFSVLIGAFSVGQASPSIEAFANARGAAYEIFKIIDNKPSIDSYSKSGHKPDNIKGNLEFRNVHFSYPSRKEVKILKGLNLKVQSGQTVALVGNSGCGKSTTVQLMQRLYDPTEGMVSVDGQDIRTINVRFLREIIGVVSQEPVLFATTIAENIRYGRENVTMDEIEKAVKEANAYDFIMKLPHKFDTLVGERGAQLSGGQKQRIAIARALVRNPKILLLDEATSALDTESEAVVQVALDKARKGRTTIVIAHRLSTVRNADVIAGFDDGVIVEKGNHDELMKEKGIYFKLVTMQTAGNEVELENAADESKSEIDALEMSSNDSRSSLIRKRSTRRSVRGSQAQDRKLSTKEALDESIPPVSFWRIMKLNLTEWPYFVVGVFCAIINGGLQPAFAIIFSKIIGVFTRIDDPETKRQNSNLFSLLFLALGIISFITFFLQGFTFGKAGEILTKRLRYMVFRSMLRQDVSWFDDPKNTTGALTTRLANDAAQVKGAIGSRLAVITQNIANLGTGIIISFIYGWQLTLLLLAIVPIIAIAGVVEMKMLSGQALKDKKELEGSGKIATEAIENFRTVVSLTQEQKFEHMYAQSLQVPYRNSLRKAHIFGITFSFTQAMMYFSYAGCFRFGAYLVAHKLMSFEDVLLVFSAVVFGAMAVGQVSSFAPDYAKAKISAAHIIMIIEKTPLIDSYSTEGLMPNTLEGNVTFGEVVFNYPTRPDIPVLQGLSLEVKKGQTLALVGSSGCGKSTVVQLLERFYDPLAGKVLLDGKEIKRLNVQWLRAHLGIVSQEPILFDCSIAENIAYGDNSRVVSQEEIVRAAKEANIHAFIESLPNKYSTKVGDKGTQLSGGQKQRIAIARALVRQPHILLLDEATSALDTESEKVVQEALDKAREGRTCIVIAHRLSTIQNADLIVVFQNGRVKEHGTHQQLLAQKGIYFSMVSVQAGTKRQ
P-gp at the human blood-brain barrier, sequence (P08183 whole entry): as above

SMILES: C=C[C@H]1C[N@@]2CC[C@H]1C[C@@H]2[C@@H](O)c1ccnc2ccc(OC)cc12 [quinidine]
CNS pharmacologic effect of loperamide when inhibitor co-administered (P-gp [1]; 8 healthy volunteers): caused respiratory depression

EC50 (P-gp [2]): 773 pM | Plasma concentration of tariquidar during the second PET scan ([3]; 200-240 min after start of infusion, 2 mg/kg i.v., mean±SD): 490 ± 166 ng/mL | Plasma concentration relative to EC50 for inhibition of Rh-123 efflux ([3]; at 24 h after tariquidar infusion): 424 fold | Concentration of unbound tariquidar in plasma ([3]; at the time of the second scan, corrected for 99.5% protein binding): 2.45 ± 0.83 ng/mL | Plasma concentration relative to EC50 for inhibition of Rh-123 efflux ([3]; during second PET scan): 980 fold | concentration at 24 h ([3]; male, human, plasma, intravenous, 2 mg/kg): 212 ± 24 ng/mL | Influence of tariquidar on the metabolism of (R)-11C-verapamil [4]: did not have significant influence | Maximum increase of brain radioactivity versus baseline (t=40 min) ([6]; scan 1, at 5 min after end of tariquidar infusion (t=75 min), 2 mg/kg i.v.): +74% | Increase of brain radioactivity versus baseline (t=40 min) ([6]; scan 1, at 35 min after end of tariquidar infusion (t=115 min), on average): +10%
SMILES: COc1cc2c(cc1OC)CN(CCc1ccc(NC(=O)c3cc(OC)c(OC)cc3NC(=O)c3cnc4ccccc4c3)cc1)CC2 [tariquidar, Tariquidar]
Mild adverse events possibly related to study medication [5]: mild hypotension, headache and nausea, each in one patient and dizziness in 2 patients | Tolerability [5]: well tolerated without occurrence of severe or serious adverse events | Plasma tariquidar concentration at the time of the PET scan (P-gp [7]; 15 mg/kg): about 1,400 ng/mL | Increase of (R)-11C-verapamil DVs (P-gp [7]; plasma tariquidar levels about 500 ng/mL): 3-4 fold | Increase of the (R)-11C-verapamil DV (P-gp [7]; tariquidar 15 mg/kg): 12 fold | Tariquidar-related material in plasma existing as unchanged parent compound ([8]; monkey plasma): > 95% | Elimination half-life ([8]; monkey): 5 h | Binding to plasma proteins [9]: 99.5% | Duration of P-gp inhibitory effect after removal from the incubation medium (P-gp [10]): up to 22 h | Inhibition of MRP1 (MRP1): does not inhibit | CNS activity of loperamide (reduction in pupil diameter) after inhibitor (P-gp [1]; humans, tariquidar 2 mg/kg BW): not affected

SMILES: C/C=C/C[C@@H](C)C(=O)[C@H]1C(=O)N[C@@H](C(C)C)C(=O)N(C)CC(=O)N(C)[C@@H](CC(C)C)C(=O)N[C@@H](C(C)C)C(=O)N(C)[C@@H](CC(C)C)C(=O)N[C@@H](C)C(=O)N[C@H](C)C(=O)N(C)[C@@H](CC(C)C)C(=O)N(C)[C@@H](CC(C)C)C(=O)N(C)[C@@H](C(C)C)C(=O)N1C [valspodar]
Increase of brain uptake of racemic 11C-verapamil (P-gp [11]): 4.61 fold
